Results of several laboratories.
Target: Carbonic anhydrase 1 (CA1, Homo sapiens, UniProt P00915)
Read-out: enzyme activity
Mode: inhibitor

| Compound | test | endpoint | result |
| --- | --- | --- | --- |
| CC(C)c1cc2c(c(O)c1O)[C@@]13CCCC(C)(C)[C@@H]1[C@@H](O)[C@@H]2OC3=O | – | Ki | 1.28 nM |
| NC(=S)N/N=C1/c2ccccc2[C@@H]2[C@H]1[C@@H](c1ccsc1)[C@H](C(=O)c1ccsc1)[C@H]2c1ccsc1 (racemic) | absorbance | IC50 | 452 nM |
| O=C(Nc1ccc2c(c1)C=CCP(=O)(O)O2)c1ccc([N+](=O)[O-])cc1 | stopped-flow | Ki | > 10000 nM |
| COc1ccc(C(=O)[C@@H]2[C@@H](c3ccc(OC)cc3)[C@@H]3c4ccccc4/C(=N/NC(N)=S)[C@@H]3[C@H]2c2ccc(OC)cc2)cc1 (racemic) | absorbance | IC50 | 1070 nM |
| O=C(Nc1ccc2c(c1)C=CCP(=O)(O)O2)c1ccc(F)cc1 | stopped-flow | Ki | > 10000 nM |
| Cc1cc(=O)oc2cc(OCCCC[Se]C#N)ccc12 | stopped-flow | Ki | > 100000 nM |
| CC(C)c1cc2c(c(O)c1O)[C@@]13CCCC(C)(C)[C@@H]1C[C@@H]2OC3=O | – | IC50 | 2.4 nM |
| COc1ccc(NC(=O)Nc2ccc3c(c2)C=CCP(=O)(O)O3)cc1 | stopped-flow | Ki | > 10000 nM |
| NC(=S)N/N=C1/c2ccccc2[C@@H]2[C@H]1[C@@H](c1ccc(F)cc1)[C@H](C(=O)c1ccc(F)cc1)[C@H]2c1ccc(F)cc1 (racemic) | absorbance | IC50 | 293 nM |
| CC(C)c1cc2c(c(O)c1O)[C@@]1(C(=O)O)CCCC(C)(C)[C@@H]1CC2 | – | Ki | 5.98 nM |
| CCOP1(=O)CC=Cc2cc(N)ccc2O1 (stereo not drawn) | stopped-flow | Ki | > 10000 nM |
| N#C[Se]Cc1cc(=O)oc2cc(O)ccc12 | stopped-flow | Ki | > 100000 nM |
| CC(C)c1cc2c(c(O)c1O)[C@@]13CCCC(C)(C)[C@@H]1[C@H](OC3=O)[C@H]2O | – | IC50 | 0.21 nM |
| Cc1ccc([C@@H]2[C@@H](C(=O)c3cccs3)[C@H](c3ccco3)[C@H]3/C(=N\NC(N)=S)c4ccccc4[C@H]32)cc1 (racemic) | absorbance | IC50 | 413 nM |
| O=C(Nc1cccc(Cl)c1)Nc1ccc2c(c1)C=CCP(=O)(O)O2 | stopped-flow | Ki | > 10000 nM |
